Columns and labels:
[1] = biological target: Sphingosine 1-phosphate receptor 3 (Homo sapiens, UniProt Q99500); assay: Agonist activity at human recombinant S1P3 receptor expressed in CHO cells assessed as membrane-bound 35S-GTPgammaS incubated 30 mins prior to substrate addition measured after 1 hr by topcount scintillation counting analysis; type: functional, cell-based
[2] = biological target: Sphingosine 1-phosphate receptor 1 (Homo sapiens, UniProt P21453); assay: Agonist activity at human recombinant S1P1 receptor expressed in CHO cells assessed as membrane-bound 35S-GTPgammaS incubated 30 mins prior to substrate addition measured after 1 hr by topcount scintillation counting analysis; type: functional, cell-based
Chain of Sphingosine 1-phosphate receptor 1 (P21453 whole entry): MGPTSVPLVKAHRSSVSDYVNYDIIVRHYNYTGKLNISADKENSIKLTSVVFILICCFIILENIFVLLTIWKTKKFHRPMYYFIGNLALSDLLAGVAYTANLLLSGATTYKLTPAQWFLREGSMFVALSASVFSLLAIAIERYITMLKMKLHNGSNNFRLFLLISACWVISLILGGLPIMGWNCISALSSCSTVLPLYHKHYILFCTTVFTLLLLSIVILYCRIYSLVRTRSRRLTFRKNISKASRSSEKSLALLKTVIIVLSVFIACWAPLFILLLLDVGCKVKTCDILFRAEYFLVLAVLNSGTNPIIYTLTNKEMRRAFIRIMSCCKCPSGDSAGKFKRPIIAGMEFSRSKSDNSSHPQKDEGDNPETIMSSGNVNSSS

Homo sapiens = organism: Homo sapiens; assay: Selectivity ratio of EC50 for human recombinant S1P3 receptor to EC50 for human recombinant S1P1 receptor
Method in brief: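 GDP was 1 μM for S1P1 and 3 μM for S1P3. Compounds (up to 10 μM) were preincubated 30 min at rt, then incubated 1 h at rt. Bound label was counted after filtration. 10 μM S1P defined maximum. EC50s are geometric means of ≥3 independent duplicate runs.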

Rattus norvegicus [3] = assay: Lymphopenic activity in Wistar rat assessed as reduction in blood lymphocyte count at 10 mg/kg, po after 6 hrs; type: functional; parameters: scale not given: the % may be the effect or the level left
Method in brief: (§1)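 Normotensive male Wistar rats given 1–10 mg/kg by gavage in 5% DMSO/7.5% succinylated gelatin. Blood taken before and 3, 6 and 24 h after dosing, with later times for some compounds. Lymphocytes counted by hematology analyzer. % LC change calculated per animal relative to the predose value (=100%). Mean ± SEM.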

Rattus norvegicus [4] = assay: Lymphopenic activity in Wistar rat assessed as reduction in blood lymphocyte count at 10 mg/kg, po after 24 hrs; type: functional; method in brief: as §1
Rattus norvegicus [5] = assay: Lymphopenic activity in Wistar rat assessed as reduction in blood lymphocyte count at 10 mg/kg, po after 3 hrs; type: functional; parameters: scale not given: the % may be the effect or the level left; method in brief: as §1
Rattus norvegicus [6] = assay: Lymphopenic activity in po dosed Wistar rat assessed as reduction in blood lymphocyte count; type: functional, organism-based; method in brief: as §1
[7] = Plasma concentration in Wistar rat at 10 mg/kg, po after 6 hrs; type: ADME, organism-based; parameters: dose 10 mg/kg, route oral
[8] = Plasma concentration in Wistar rat at 10 mg/kg, po after 24 hrs; type: ADME, organism-based; parameters: dose 10 mg/kg, route oral
[9] = Plasma concentration in Wistar rat at 10 mg/kg, po after 3 hrs; type: ADME, organism-based; parameters: dose 10 mg/kg, route oral
Rattus norvegicus [10] = assay: Lymphopenic activity in Wistar rat assessed as reduction in blood lymphocyte count at 10 mg/kg, po after 72 hrs; type: functional; parameters: scale not given: the % may be the effect or the level left; method in brief: as §1
Rattus norvegicus [11] = assay: Lymphopenic activity in Wistar rat assessed as reduction in blood lymphocyte count at 10 mg/kg, po after 144 hrs; type: functional; parameters: scale not given: the % may be the effect or the level left; method in brief: as §1

Chain of Sphingosine 1-phosphate receptor 3 (Q99500 whole entry): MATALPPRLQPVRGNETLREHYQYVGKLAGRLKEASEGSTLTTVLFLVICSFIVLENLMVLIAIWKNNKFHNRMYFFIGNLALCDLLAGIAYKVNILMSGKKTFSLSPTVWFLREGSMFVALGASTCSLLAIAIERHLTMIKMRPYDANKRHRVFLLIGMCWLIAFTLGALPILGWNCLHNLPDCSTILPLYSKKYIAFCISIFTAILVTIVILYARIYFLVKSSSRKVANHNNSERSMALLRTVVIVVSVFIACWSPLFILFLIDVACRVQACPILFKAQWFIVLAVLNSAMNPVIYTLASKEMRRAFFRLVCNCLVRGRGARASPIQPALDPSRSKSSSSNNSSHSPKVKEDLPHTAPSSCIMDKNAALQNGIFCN

Row | Structure (SMILES) | EC50 [1] [nM] | EC50 [2] [nM] | also measured
1 | Cc1cc(CCC(=O)c2sc(C)c3c2CCC(C)(C)C3)cc(C)c1O | > 10000 | 21 | –
2 | CCc1cc(-c2noc(-c3scc4c3CCC(C)(C)C4)n2)cc(C)c1OCC(O)CNC(=O)CO (racemic) | 314 | 1.7 | Ratio EC50 (Homo sapiens): 100
3 | CCCCc1ccc(-c2nc(-c3cc(C)c(OCC(O)CNC(=O)CO)c(C)c3)no2)s1 (racemic) | 1250 | 4.7 | Activity (Rattus norvegicus [3]): -52%; % change in blood lymphocyte count from predose (Rattus norvegicus [4]): 18%; Activity (Rattus norvegicus [5]): -66%
4 | CCc1sc(C(=O)CCc2cc(C)c(OCC(O)CO)c(C)c2)c2c1C[C@@H](N(C)C)CC2 (mixture of isomers) | > 10000 | 1600 | –
5 | CCc1cc(CCC(=O)c2sc(OC)c3c2CCC(C)(C)C3)cc(C)c1OCC(O)CNC(=O)CO (racemic) | 3910 | 1.3 | –
6 | Cc1cc(CCC(=O)c2sc(C)c(CC(C)C)c2C)cc(C)c1OCC(O)CNC(=O)CO (racemic) | 5270 | 2.7 | –
7 | CCCc1sc(-c2nc(-c3cc(C)c(OC[C@@H](O)CNC(=O)CO)c(CC)c3)no2)c2c1CC(C)(C)CC2 | 11 | 20 | –
8 | CCc1cc(CCC(=O)c2sc(C)c3c2CCC(C)(C)C3)cc(C)c1OCC(O)CNC(=O)CO (racemic) | 4420 | 1.2 | –
9 | Cc1cc(CCC(=O)c2sc(C)c3c2CCC(C)(C)C3)cc(C)c1OCC(O)CN (racemic) | > 10000 | 7 | –
10 | Cc1cc(-c2noc(-c3cc(CC(C)C)c(C)s3)n2)cc(C)c1OCC(O)CNC(=O)CO (racemic) | 236 | 1.5 | Activity (Rattus norvegicus [3]): -78%; % change in blood lymphocyte count from predose (Rattus norvegicus [4]): -91%; Activity (Rattus norvegicus [5]): -77%
11 | CCc1cc(CCC(=O)c2sc(C(F)(F)F)c3c2CCC(C)(C)C3)cc(C)c1OCC(O)CNC(=O)CO (racemic) | 242 | 1.3 | –
12 | CCc1sc(C(=O)CCc2cc(C)c(OC[C@@H](O)CO)c(C)c2)c2c1CCCC2 | 3830 | 20 | –
13 | Cc1cc(CCC(=O)c2sc(C)c3c2CCC(C)(C)C3)cc(C)c1OCC(O)CNC(=O)CO (racemic) | 392 | 0.5 | –
14 | CCc1sc(C(=O)CCc2cc(C)c(OC[C@@H](O)CO)c(C)c2)c2c1CC1(CC2)CC1 | 819 | 1.1 | –
15 | Cc1cc(CCC(=O)c2sc(C)c3c2CCC(C)(C)C3)cc(C)c1OCCNCCO | > 10000 | 11 | –
16 | CCCc1sc(C(=O)CCc2cc(C)c(OC[C@@H](O)CNC(=O)CO)c(CC)c2)c2c1CC(C)(C)CC2 | 25 | 1.3 | –
17 | CCc1sc(C(=O)CCc2cc(C)c(OC[C@@H](O)CO)c(C)c2)c2c1CC1(CCCC1)CC2 | 62 | 0.4 | –
18 | CCCc1ccc(-c2nc(-c3cc(C)c(OCC(O)CNC(=O)CO)c(C)c3)no2)s1 (racemic) | 1150 | 0.9 | Activity (Rattus norvegicus [3]): -59%; % change in blood lymphocyte count from predose (Rattus norvegicus [4]): 31%; Activity (Rattus norvegicus [5]): -65%
19 | Cc1cc(CCC(=O)c2sc(C)c3c2CCC(C)(C)C3)cc(C)c1OCC(O)CNCCO (racemic) | > 10000 | 14 | –
20 | CCc1cc(-c2noc(-c3sc(CC)c4c3CCCC4)n2)cc(C)c1OC[C@@H](O)CNC(=O)CO | 172 | 0.9 | –
21 | Cc1cc(CCC(=O)c2sc(C)c3c2CCC(C)(C)C3)cc(C)c1OCCN | 8560 | 6.1 | –
22 | Cc1cc(-c2noc(-c3ccc(CC(C)C)s3)n2)cc(C)c1OCC(O)CNC(=O)CO (racemic) | 247 | 0.6 | Activity (Rattus norvegicus [3]): -79%; Activity (Rattus norvegicus [6]): Dose-dependent effect; concentration at 6 h [7]: 680 ng/mL; % change in blood lymphocyte count from predose (Rattus norvegicus [4]): -66%; concentration at 24 h [8]: 23 ng/mL; concentration at 3 h [9]: 1010 ng/mL; Activity (Rattus norvegicus [10]): 14%; Activity (Rattus norvegicus [5]): -75%
23 | Cc1cc(-c2noc(-c3sc(C)c4c3CCC(C)(C)C4)n2)cc(C)c1OCC(O)CNC(=O)CO (racemic) | 15 | 1.6 | Activity (Rattus norvegicus [3]): -73%; Activity (Rattus norvegicus [11]): -7%; % change in blood lymphocyte count from predose (Rattus norvegicus [4]): -77%; Activity (Rattus norvegicus [10]): -73%; Activity (Rattus norvegicus [5]): -70%
24 | Cc1cc(CCC(=O)c2sc(C)c3c2CCC(C)(C)C3)cc(C)c1OCC(O)CN1CC(C(=O)O)C1 (racemic) | 1760 | 4.3 | –
